One block for each molecule: values may come before it. Active and inactive are the calls of the source. The calls are words filed in the database; no cut-off is given here.
What was measured:
[1] = test system: Mast/stem cell growth factor receptor Kit (Homo sapiens), P10721 [V654A]; assay: Inhibition of Tel-fused c-KIT V654A mutant (unknown origin) expressed in BAF3 cells assessed as growth inhibition measured after 72 hrs by CellTiter-Glo or CCK8 assay; assay type: cell-based
How it was run: (§1)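 BaF3 lines were made by retroviral transduction with kinase-fusion MSCV vectors packaged in HEK293T cells. Cells were selected with puromycin for 48 h, then selected again without IL-3 so growth depends on the introduced kinase. […] They were seeded at 1 to 2.5×10^4 cells/mL with compound dilutions and incubated 72 h. Viability was read by CellTiter-Glo luminescence or CCK-8 absorbance (450/655 nm), normalized to DMSO control; GI50 was curve-fitted from triplicate tests.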

[2] = target: T1, Tyrosine-protein kinase ABL1 (Homo sapiens, UniProt P00519); assay: Inhibition of C-terminal His-tagged human ABL1 expressed in baculovirus infected SF9 cells assessed as residual activity at 1 uM using Tyr 02 peptide as substrate measured after 1 hr by FRET based Z'Lyte assay relative to control
[3] = Antiproliferative activity against human K562 cells measured after 72 hrs by CellTiter-Glo or CCK8 assay; assay type: functional; settings: K562, 72 h
[4] = target: T1, Tyrosine-protein kinase ABL1; assay: Inhibition of C-terminal His-tagged human ABL1 expressed in baculovirus infected SF9 cells using Tyr 02 peptide as substrate measured after 1 hr by FRET based Z'Lyte assay
K562 [5] = assay: Induction of apoptosis in human K562 cells assessed as increase in cleaved caspase-3 level at 0.1 to 3 uM by Western blot analysis; assay type: functional, cell-based
How it was run: (§2)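 Cells were treated with DMSO or serially diluted compound for the indicated periods. They were washed in ice-cold PBS and lysed in RIPA buffer with protease/phosphatase inhibitors, and protein was quantified by BCA. Lysates were resolved by SDS-PAGE, transferred to PVDF and blocked in 5% milk/TBST. Blots were probed for PARP and caspase-3, with β-actin as loading control, and detected by ECL.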

[6] = target: T2, BCR/ABL p210 fusion protein (Homo sapiens, UniProt A1Z199); assay: Inhibition of BCR/ABL p210 fusion protein mediated signaling pathways assessed as reduction in CrkL phosphorylation at Y207 in human K562 cells at 0.01 to 3 uM measured after 2 hrs by immunoblotting; assay type: cell-based
How it was run: (§3)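 After an ice-cold PBS wash, cells were lysed in RIPA buffer (50 mM Tris pH 8.0) with protease and phosphatase inhibitors, and protein was quantified by BCA. Lysates were run on SDS-PAGE, transferred to PVDF and blocked in 5% milk/TBST. Phospho- and total proteins were probed by immunoblot with ECL detection; β-actin served as loading control.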

K562 [7] = assay: Antiproliferative activity against human K562 cells xenografted in nu/nu mouse administered daily via oral gavage measured 28 days post compound treatment by Ki-67 staining based assay; assay type: functional, cell-based
How it was run: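 K562 xenograft tumors were taken after daily oral dosing. Tissue was fixed in 10% neutral-buffered formalin, paraffin-embedded and cut into 6-micron sections. […] Detection used DAB with a hematoxylin counterstain.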

GISTT1 = assay: Induction of apoptosis in human GISTT1 cells assessed as cleavage of PARP at 0.1 to 3 uM by Western blot analysis; assay type: functional, cell-based; how it was run: as §2
[8] = target: Tyrosine-protein kinase Lck (Homo sapiens, UniProt P06239); settings: BaF3
[9] = test system: Mast/stem cell growth factor receptor Kit (Homo sapiens), P10721 [D816V]; assay: Inhibition of Tel-fused c-KIT D816V mutant (unknown origin) expressed in BAF3 cells assessed as growth inhibition measured after 72 hrs by CellTiter-Glo or CCK8 assay; assay type: cell-based; how it was run: as §1
[10] = target: Tyrosine-protein kinase Blk (Homo sapiens, UniProt P51451); assay: Inhibition of full length recombinant His-tagged human BLK cytoplasmic domain expressed in baculovirus expression system measured after 1 hr by FRET based Z'Lyte assay
How it was run: (§4)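 Z'-LYTE FRET biochemical kinase assay run by Invitrogen on selected kinases identified from binding profiling; IC50 from dose-response.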

[11] = target: T3, Mast/stem cell growth factor receptor Kit (Homo sapiens, UniProt P10721); assay: Inhibition of c-KIT autophosphorylation at Y823 in human GISTT1 cells at 0.03 to 10 uM measured after 2 hrs by immunoblotting; assay type: cell-based; how it was run: as §3
[12] = target: T3, Mast/stem cell growth factor receptor Kit; assay: Inhibition of c-KIT mediated signaling pathways assessed as reduction in STAT3/5 phosphorylation at Y705/Y694 in human GIST882 cells at 0.03 to 10 uM measured after 2 hrs by immunoblotting; assay type: cell-based; how it was run: as §3
K562 [13] = assay: Induction of apoptosis in human K562 cells xenografted in nu/nu mouse administered daily via oral gavage measured 28 days post compound treatment by TUNEL staining based assay; assay type: functional, cell-based
How it was run: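 K562 xenograft tumors from daily orally dosed mice were fixed in 10% neutral-buffered formalin and paraffin-embedded. Six-micron sections were TUNEL-stained to detect apoptotic nuclei.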

[14] = target: T2, BCR/ABL p210 fusion protein; assay: Inhibition of BCR/ABL p210 fusion protein mediated signaling pathways assessed as reduction in ERK phosphorylation at T202/Y204 in human KU812 cells at 0.01 to 3 uM measured after 2 hrs by immunoblotting; assay type: cell-based; how it was run: as §3
[15] = Anticancer activity against human K562 cells xenografted in nu/nu mouse assessed as tumor weight at 25 mg/kg administered via oral gavage measured after 28 days (reference value: 6.75 g); assay type: functional
How it was run: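 Female nu/nu mice received ten million K562 cells subcutaneously in the right flank, in PBS mixed 1:1 with Matrigel. Daily oral gavage began at 200-400 mm³ tumor size, with 4 or 5 mice per group. Dosing was 25, 50 or 100 mg/kg/d or vehicle (0.5% methylcellulose/0.4% Tween80) for 28 days. Body weight and tumor size were normalized to initial values, and final tumor weight was recorded. Data are mean ± SEM.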

[16] = target: T3, Mast/stem cell growth factor receptor Kit; assay: Inhibition of c-KIT autophosphorylation at Y719 in human GISTT1 cells at 0.03 to 10 uM measured after 2 hrs by immunoblotting; assay type: cell-based; how it was run: as §3
[17] = target: Epithelial discoidin domain-containing receptor 1 (Homo sapiens, UniProt Q08345); assay: Inhibition of human GST-tagged DDR1 cytoplasmic domain expressed in baculovirus expression system measured after 1 hr by FRET based Z'Lyte assay; how it was run: as §4
[18] = target: Discoidin domain-containing receptor 2 (Homo sapiens, UniProt Q16832); assay: Inhibition of recombinant His-tagged human DDR2 cytoplasmic domain expressed in baculovirus expression system measured after 1 hr by FRET based Z'Lyte assay; how it was run: as §4
[19] = test system: Mast/stem cell growth factor receptor Kit (Homo sapiens), P10721 [T670I]; assay: Inhibition of Tel-fused c-KIT T670I mutant (unknown origin) expressed in BAF3 cells assessed as growth inhibition measured after 72 hrs by CellTiter-Glo or CCK8 assay; assay type: cell-based; how it was run: as §1
[20] = target: Platelet-derived growth factor receptor alpha (Homo sapiens) (UniProt P16234); assay: Inhibition of Tel-fused PDGFR-alpha (unknown origin) expressed in BAF3 cells assessed as growth inhibition measured after 72 hrs by CellTiter-Glo or CCK8 assay; assay type: cell-based; how it was run: as §1
[21] = target: T3, Mast/stem cell growth factor receptor Kit; settings: 1 uM
[22] = target: T3, Mast/stem cell growth factor receptor Kit; settings: GISTT1, 1 uM

T3 sequence (P10721 whole entry): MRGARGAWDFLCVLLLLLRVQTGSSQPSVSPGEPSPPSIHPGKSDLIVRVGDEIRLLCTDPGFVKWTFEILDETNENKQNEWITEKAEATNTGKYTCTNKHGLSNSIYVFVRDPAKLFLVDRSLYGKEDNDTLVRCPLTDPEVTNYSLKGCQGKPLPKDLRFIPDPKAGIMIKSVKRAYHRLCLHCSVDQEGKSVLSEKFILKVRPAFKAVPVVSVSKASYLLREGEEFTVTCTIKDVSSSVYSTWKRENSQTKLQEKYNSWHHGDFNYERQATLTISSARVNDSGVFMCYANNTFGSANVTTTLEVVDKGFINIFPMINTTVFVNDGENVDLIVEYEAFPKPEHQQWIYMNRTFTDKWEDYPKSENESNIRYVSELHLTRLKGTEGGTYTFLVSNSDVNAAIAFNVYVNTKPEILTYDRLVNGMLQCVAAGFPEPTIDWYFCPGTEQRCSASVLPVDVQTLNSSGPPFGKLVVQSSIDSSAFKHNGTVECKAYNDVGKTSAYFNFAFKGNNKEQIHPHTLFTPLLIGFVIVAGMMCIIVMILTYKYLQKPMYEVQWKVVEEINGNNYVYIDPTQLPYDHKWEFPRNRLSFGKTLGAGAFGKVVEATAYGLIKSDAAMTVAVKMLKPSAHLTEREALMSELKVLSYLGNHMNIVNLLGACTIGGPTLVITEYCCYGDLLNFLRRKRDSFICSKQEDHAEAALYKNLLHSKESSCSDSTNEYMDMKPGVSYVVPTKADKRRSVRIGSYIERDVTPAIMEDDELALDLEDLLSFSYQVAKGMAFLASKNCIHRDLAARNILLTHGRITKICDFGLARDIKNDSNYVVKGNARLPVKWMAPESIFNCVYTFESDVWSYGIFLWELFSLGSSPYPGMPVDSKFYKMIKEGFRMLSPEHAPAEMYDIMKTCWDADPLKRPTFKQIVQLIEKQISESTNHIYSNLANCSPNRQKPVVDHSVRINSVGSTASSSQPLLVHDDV
T2 sequence (A1Z199 1-97): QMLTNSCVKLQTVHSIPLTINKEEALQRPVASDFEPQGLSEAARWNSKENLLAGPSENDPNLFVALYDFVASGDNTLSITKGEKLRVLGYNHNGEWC
T1 sequence (P00519 whole entry): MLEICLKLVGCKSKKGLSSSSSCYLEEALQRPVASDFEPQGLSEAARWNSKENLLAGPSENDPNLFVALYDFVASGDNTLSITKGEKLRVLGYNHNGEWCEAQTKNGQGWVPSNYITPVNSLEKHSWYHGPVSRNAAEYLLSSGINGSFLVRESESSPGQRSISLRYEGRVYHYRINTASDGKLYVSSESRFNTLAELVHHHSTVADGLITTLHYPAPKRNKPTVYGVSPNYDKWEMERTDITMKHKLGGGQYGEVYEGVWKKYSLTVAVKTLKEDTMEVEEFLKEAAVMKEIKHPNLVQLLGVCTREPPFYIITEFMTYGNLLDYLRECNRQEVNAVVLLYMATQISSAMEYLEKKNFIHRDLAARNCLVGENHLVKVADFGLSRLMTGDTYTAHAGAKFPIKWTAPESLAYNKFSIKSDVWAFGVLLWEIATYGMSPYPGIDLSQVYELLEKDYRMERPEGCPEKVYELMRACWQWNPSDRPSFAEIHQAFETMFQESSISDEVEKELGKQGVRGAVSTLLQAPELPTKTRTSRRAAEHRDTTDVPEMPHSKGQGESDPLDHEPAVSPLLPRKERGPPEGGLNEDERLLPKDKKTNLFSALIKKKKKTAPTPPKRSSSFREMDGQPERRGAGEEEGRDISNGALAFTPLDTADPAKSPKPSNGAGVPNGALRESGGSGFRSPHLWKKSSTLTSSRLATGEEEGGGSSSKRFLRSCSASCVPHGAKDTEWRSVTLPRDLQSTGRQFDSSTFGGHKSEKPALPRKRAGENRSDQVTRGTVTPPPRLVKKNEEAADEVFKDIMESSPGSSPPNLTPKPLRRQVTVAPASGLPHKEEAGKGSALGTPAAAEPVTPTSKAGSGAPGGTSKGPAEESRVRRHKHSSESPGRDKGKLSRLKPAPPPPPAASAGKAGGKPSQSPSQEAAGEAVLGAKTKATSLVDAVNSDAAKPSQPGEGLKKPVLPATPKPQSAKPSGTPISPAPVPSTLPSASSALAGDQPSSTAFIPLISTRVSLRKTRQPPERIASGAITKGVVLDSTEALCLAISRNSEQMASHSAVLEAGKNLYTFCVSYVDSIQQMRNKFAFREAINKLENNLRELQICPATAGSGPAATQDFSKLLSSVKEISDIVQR
Chain of Mast/stem cell growth factor receptor Kit (Homo sapiens), P10721 [V654A] (P10721 whole entry V654A, the tested form may be a part): as the sequence (P10721 whole entry) above, with V654A counted along it
Chain of Epithelial discoidin domain-containing receptor 1 (Q08345 whole entry, the tested form may be a part): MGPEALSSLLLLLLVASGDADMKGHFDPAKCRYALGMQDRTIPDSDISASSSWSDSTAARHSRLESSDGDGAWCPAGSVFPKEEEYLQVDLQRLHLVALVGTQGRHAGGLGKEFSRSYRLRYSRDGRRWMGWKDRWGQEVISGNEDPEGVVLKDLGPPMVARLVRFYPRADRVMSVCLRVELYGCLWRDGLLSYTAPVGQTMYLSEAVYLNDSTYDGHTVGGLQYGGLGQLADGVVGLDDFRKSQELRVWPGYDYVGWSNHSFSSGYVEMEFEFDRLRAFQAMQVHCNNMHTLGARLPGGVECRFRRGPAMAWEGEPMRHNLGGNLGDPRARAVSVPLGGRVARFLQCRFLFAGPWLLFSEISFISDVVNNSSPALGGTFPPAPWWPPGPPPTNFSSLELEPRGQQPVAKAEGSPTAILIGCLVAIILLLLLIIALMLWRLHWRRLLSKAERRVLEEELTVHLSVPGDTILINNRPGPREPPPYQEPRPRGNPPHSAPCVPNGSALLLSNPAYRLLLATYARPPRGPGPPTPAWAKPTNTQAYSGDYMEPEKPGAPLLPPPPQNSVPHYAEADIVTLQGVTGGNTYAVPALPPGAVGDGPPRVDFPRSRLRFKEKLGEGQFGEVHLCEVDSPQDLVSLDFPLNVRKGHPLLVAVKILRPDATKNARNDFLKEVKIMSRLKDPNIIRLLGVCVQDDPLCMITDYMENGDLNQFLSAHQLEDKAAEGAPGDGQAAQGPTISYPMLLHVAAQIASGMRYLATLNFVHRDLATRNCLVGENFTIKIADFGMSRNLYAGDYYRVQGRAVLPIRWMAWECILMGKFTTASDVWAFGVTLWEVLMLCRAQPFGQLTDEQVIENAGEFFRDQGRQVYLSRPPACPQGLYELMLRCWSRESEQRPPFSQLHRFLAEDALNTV
Chain of Tyrosine-protein kinase Lck (P06239 2-509 limits assumed): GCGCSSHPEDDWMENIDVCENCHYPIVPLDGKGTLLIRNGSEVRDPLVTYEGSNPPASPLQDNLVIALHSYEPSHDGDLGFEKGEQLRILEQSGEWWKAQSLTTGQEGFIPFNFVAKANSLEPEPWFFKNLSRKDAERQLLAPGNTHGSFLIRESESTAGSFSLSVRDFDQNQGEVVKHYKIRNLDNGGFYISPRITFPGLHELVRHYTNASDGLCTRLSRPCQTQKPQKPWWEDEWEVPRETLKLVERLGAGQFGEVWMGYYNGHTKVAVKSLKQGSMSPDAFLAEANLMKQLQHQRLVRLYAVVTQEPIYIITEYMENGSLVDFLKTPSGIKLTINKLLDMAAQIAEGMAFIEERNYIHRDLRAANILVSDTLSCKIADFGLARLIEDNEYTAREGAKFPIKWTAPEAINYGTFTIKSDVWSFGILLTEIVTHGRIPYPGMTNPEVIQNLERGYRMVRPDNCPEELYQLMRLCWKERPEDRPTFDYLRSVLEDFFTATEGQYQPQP
Chain of Tyrosine-protein kinase Blk (P51451 whole entry, the tested form may be a part): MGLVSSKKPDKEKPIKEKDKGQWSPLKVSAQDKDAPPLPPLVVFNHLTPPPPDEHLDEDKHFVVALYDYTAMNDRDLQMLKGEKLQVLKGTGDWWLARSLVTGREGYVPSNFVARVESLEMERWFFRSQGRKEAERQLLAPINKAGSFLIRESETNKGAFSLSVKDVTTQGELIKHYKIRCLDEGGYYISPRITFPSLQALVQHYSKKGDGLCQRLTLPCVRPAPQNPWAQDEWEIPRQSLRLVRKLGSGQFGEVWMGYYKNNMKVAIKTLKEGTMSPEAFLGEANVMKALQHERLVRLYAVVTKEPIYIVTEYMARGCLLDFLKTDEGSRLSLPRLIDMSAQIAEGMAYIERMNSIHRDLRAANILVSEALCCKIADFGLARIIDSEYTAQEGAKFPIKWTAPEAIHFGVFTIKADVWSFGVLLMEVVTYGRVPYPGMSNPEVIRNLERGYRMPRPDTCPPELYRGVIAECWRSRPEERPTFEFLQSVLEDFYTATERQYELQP
Chain of Mast/stem cell growth factor receptor Kit (Homo sapiens), P10721 [T670I] (P10721 whole entry T670I, the tested form may be a part): as the sequence (P10721 whole entry) above, with T670I counted along it
Chain of Discoidin domain-containing receptor 2 (Q16832 whole entry, the tested form may be a part): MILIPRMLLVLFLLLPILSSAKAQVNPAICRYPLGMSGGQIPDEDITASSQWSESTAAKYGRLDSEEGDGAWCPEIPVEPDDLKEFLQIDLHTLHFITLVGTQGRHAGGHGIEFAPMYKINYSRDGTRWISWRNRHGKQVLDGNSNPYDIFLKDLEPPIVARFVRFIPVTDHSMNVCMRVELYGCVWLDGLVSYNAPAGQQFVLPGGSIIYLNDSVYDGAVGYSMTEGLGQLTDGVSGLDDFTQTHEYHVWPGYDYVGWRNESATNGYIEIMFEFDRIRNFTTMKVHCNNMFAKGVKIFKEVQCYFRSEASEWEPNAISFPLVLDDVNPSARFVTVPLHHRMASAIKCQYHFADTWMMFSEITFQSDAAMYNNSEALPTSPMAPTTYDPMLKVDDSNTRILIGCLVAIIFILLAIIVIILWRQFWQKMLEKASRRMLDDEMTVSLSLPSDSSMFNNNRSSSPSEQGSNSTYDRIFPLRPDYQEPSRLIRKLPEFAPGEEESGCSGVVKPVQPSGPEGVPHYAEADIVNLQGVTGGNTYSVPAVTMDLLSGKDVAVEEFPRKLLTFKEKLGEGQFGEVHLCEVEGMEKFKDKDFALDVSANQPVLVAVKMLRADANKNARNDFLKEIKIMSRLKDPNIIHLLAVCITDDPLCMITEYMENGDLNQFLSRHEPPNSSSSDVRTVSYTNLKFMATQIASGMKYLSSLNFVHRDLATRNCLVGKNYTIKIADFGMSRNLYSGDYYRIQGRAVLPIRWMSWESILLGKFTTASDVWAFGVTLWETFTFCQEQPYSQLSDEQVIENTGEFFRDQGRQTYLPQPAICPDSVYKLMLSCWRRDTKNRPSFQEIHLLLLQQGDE

GI50 [1]: 1840 nM | Activity [2]: 0.3% | IC50 [4]: 46 nM | inhibition [6]: Active | GI50 [8]: 386 nM | GI50 [9]: 5060 nM | IC50 [10]: 81 nM | inhibition [11]: Active | inhibition [12]: Active | inhibition [14]: Active | inhibition [16]: Active | IC50 [17]: 116 nM | IC50 [18]: 325 nM | GI50 [19]: 1850 nM | GI50 [20]: 12 nM
Compound: Cc1ccc(C(=O)N2CCC(Oc3cc(NC(=O)c4ccc(CN5CCN(C)CC5)c(C(F)(F)F)c4)ccc3C)CC2)cn1
GI50 [3]: 27 nM | Activity (K562 [5]): Active | Activity (K562 [7]): Dose-dependent effect | Activity (GISTT1): Active | Activity (K562 [13]): Dose-dependent effect | Activity [15]: 7.46 g

inhibition [21]: Active | inhibition [22]: Active
Compound: Cc1ccc(NC(=O)c2ccc(CN3CCN(C)CC3)cc2)cc1Nc1nccc(-c2cccnc2)n1 [IMATINIB]

From ChEMBL document CHEMBL3877303 (J Med Chem, 2017)
